# Measurements from ChEMBL document CHEMBL1133538, “7-Deazaadenines bearing polar substituents: structure-activity relationships of new A(1) and A(3) adenosine receptor antagonists” (J Med Chem, 2000).
# Key:
# Adenosine receptor A1 = target: T1, Adenosine receptor A1 (Rattus norvegicus, UniProt P25099); assay: Tested for its binding affinity at adenosine A1 receptor in rat brain cortical membrane preparations using [3H]CCPA as a radioligand; assay type: cell membranes
# T1 sequence (P25099 whole entry): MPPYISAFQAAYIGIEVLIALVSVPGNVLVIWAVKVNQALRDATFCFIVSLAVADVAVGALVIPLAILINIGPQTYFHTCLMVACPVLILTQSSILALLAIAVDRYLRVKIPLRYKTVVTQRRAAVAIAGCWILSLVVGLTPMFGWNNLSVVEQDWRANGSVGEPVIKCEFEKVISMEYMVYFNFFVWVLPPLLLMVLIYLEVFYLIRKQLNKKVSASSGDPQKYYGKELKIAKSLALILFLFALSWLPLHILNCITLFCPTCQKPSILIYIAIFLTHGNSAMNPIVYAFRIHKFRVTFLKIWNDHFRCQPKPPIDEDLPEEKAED
# Outline: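 Rat brain cortical membranes, A1 agonist radioligand [3H]CCPA at 0.5 nM. Compounds dissolved in DMSO, diluted into aqueous buffer, tested at 5-7 concentrations in triplicate, at least three separate experiments.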
# [1] = target: Adenosine receptor A2a (Rattus norvegicus) (UniProt P30543); assay: Binding affinity against adenosine A2A receptor in rat striatal membrane preparations using [3H]CGS-21680 at 30 uM; assay type: cell membranes; conditions: Striatum
# Outline: (§1)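 Rat striatal membranes, A2A-selective agonist [3H]CGS21680 at 5 nM. Compounds dissolved in DMSO, diluted into aqueous buffer. Value given as percent inhibition of radioligand binding at the single stated concentration.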
# Adenosine receptor A2a [2] = target: T2, Adenosine receptor A2a (Rattus norvegicus, UniProt P30543); assay: Binding affinity at adenosine A2A receptor in rat striatal membrane preparations using [3H]CGS-21680 at a 30 uM; assay type: cell membranes, Striatum
# [3] = Solubility determined in […]-hydrochloride buffer at pH 7.4; assay type: physicochemical; conditions: in the assay text read “50 mM” for “50 nM”
# Outline: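 10 mM DMSO solution diluted 1:100 into 50 mM TRIS-HCl pH 7.4 (1% DMSO), shaken overnight at room temperature to equilibrium, centrifuged at 1000g, supernatant filtered through cotton. Dilutions analysed by HPLC with UV detection, concentration from calibration curves.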
# [4] = target: T3, Adenosine receptor A1 (Rattus norvegicus) (UniProt P25099); assay: Ratio between solubility and Ki for A1 adenosine receptor
# T3 sequence (whole entry): T1 sequence (P25099 whole entry)
# [5] = target: T3, Adenosine receptor A1 (Rattus norvegicus); assay: Binding affinity against adenosine A1 receptor in rat brain cortical membrane preparations using [3H]CCPA at 30 uM; assay type: cell membranes
# Outline: (§2)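 Rat brain cortical membranes with [3H]CCPA (0.5 nM) as A1 radioligand. Compounds from DMSO stock diluted into aqueous buffer. Value given as percent inhibition of specific radioligand binding at the single stated concentration.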
# [6] = target: Adenosine receptor A1 (Homo sapiens) (UniProt P30542); assay: Binding affinity against adenosine A1 receptor expressed in CHO cells using [3H]CCPA
# [7] = target: T3, Adenosine receptor A1 (Rattus norvegicus); assay: Binding affinity against adenosine A1 receptor in rat brain cortical membrane preparations using [3H]CCPA at 100 uM; assay type: cell membranes; outline: as §2
# [8] = target: Adenosine receptor A2a (Rattus norvegicus) (UniProt P30543); assay: (§3) Binding affinity against adenosine A2A receptor in rat striatal membrane preparations using [3H]CGS-21680 at 10 uM; assay type: cell membranes; conditions: Striatum; outline: as §1
# [9] = target: Adenosine receptor A2a (Rattus norvegicus) (UniProt P30543); assay: Binding affinity against adenosine A2A receptor in rat striatal membrane preparations at 10 uM; assay type: cell membranes; conditions: Striatum; outline: as §1
# Adenosine receptor A2a [10] = target: T2, Adenosine receptor A2a; assay: as §3; assay type: cell membranes, Striatum
# [11] = target: Adenosine receptor A2a (Rattus norvegicus) (UniProt P30543); assay: Binding affinity against adenosine A2A receptor in rat striatal membrane preparations at 30 uM; assay type: cell membranes; conditions: Striatum; outline: as §1
# [12] = target: Adenosine receptor A2a (Rattus norvegicus) (UniProt P30543); assay: Binding affinity against adenosine A2A receptor in rat striatal membrane preparations using [3H]CGS-21680 at 3 uM; assay type: cell membranes; conditions: Striatum; outline: as §1
# [13] = target: Adenosine receptor A2a (Rattus norvegicus) (UniProt P30543); assay: Binding affinity against adenosine A2A receptor in rat striatal membrane preparations using [3H]CGS-21680 at 1 uM; assay type: cell membranes; conditions: Striatum; outline: as §1
# [14] = target: T3, Adenosine receptor A1 (Rattus norvegicus); assay: Binding affinity against adenosine A1 receptor in rat brain cortical membrane preparations using [3H]CCPA; assay type: cell membranes; conditions: concentration not given here
# Outline: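 Rat brain cortical membranes, A1 agonist radioligand [3H]CCPA at 0.5 nM. Compounds dissolved in DMSO, diluted into aqueous buffer, tested at 5-7 concentrations in triplicate, at least three separate experiments. IC50 from nonlinear curve fitting, converted to Ki with Cheng-Prusoff using KD 0.2 nM.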
# Adenosine receptor A2a (Rattus norvegicus), sequence (P30543 whole entry): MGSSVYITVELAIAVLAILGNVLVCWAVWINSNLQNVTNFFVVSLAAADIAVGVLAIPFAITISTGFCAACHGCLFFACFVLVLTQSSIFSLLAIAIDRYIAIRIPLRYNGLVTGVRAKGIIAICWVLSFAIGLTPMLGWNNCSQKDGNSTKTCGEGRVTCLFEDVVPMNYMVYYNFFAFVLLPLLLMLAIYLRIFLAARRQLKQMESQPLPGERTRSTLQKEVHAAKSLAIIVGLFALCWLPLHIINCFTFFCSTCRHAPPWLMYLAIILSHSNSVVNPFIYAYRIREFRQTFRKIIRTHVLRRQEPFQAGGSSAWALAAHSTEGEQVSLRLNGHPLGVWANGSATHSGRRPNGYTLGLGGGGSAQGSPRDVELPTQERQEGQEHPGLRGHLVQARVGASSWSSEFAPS
# T2 sequence (P30543 whole entry): as above
# Adenosine receptor A1 (Homo sapiens), sequence (P30542 whole entry, looked up): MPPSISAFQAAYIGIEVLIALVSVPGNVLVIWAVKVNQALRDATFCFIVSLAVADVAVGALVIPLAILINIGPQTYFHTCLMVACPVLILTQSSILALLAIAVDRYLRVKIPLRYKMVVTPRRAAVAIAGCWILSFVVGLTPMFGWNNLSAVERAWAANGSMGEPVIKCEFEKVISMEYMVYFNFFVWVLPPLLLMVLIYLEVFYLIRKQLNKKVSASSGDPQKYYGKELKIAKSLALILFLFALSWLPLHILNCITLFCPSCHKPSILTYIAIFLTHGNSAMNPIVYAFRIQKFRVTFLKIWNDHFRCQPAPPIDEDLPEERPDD
Ki (Adenosine receptor A1),inhibition [1],SMILES,also measured
3580 nM,2%,Cc1c(C)n([C@H](C)c2ccccc2)c2nc(-c3ccccc3)nc(NCCN)c12,solubility [3]: 24.2 µM; Ratio [4]: 7
–,3%,Cc1c(C)n([C@H](C)c2ccccc2)c2nc(-c3cccnc3)nc(N)c12,inhibition [7]: 35%
6840 nM,–,Cc1[nH]c2nc(C(C)c3ccccc3)nc(N)c2c1C (stereo unspecified),inhibition [8]: 10%
–,44%,Nc1nc(-c2cccnc2)nc2c1c1c(n2-c2ccccc2)CCCC1,–
600 nM,–,Nc1nc(-c2ccncc2)nc2c1c1c(n2-c2ccccc2)CCCC1,inhibition [9]: 28%
36 nM,–,C[C@H](c1ccccc1)n1c2ccccc2c2c(N)nc(-c3cccs3)nc21,inhibition [12]: 32%
1300 nM,–,C[C@H](c1ccccc1)n1c2c(c3c(N)nc(-c4cccnc4)nc31)CCCC2,inhibition [11]: 46%
92 nM,–,C[C@H](c1ccccc1)n1c2ccccc2c2c(N)nc(-c3cccnc3)nc21,inhibition [8]: 47%
2100 nM,43%,Cc1c(C)n([C@H](C)c2ccccc2)c2nc(-c3ccccn3)nc(N)c12,–
–,19%,Cc1c(C)n([C@H](C)c2ccccc2)c2nc(-c3ccccc3)nc(NC3CCCC3)c12,inhibition [5]: 41%
19 nM,–,Cc1c(C)n([C@H](C)c2ccccc2)c2nc(-c3cccs3)nc(N)c12,Ki (Adenosine receptor A2a [2]): 5400 nM
560 nM,–,Cc1c(C)n([C@H](C)c2ccccc2)c2nc(-c3cnccn3)nc(N)c12,Ki (Adenosine receptor A2a [2]): 6600 nM
–,38%,Cc1c(C)n([C@H](C)c2ccccc2)c2nc(C(C)c3ccccc3)nc(N)c12 (stereo partly specified),inhibition [5]: 33%
2600 nM,36%,CCC(CO)Nc1nc(-c2ccc(Cl)cc2)nc2c1c(C)c(C)n2[C@H](C)c1ccccc1 (stereo partly specified),solubility [3]: 11.2 µM; Ratio [4]: 4

# More lines, now with the values behind:
SMILES,Ki (Adenosine receptor A1),inhibition [1],also measured
Cc1c(C)n([C@H](C)c2ccccc2)c2nc(-c3ccccc3O)nc(N)c12,240 nM,46%,–
Cc1c(C)n([C@H](C)c2ccccc2)c2nc(-c3cc[n+]([O-])cc3)nc(N)c12,490 nM,–,Ki (Adenosine receptor A2a [2]): 5900 nM
COc1ccccc1-c1nc(N)c2c(C)c(C)n([C@H](C)c3ccccc3)c2n1,–,14%,inhibition [5]: 38%
Nc1nc(-c2ccccn2)nc2c1c1c(n2-c2ccccc2)CCCC1,8900 nM,42%,–
CCC(CO)Nc1nc(-c2ccccc2)nc2c1c(C)c(C)n2C1CCCC1 (stereo unspecified),1240 nM,22%,solubility [3]: 13.2 µM; Ratio [4]: 11
Cc1c(C)n([C@H](C)c2ccccc2)c2nc(-c3ccccc3)nc(N[C@@H](C)c3ccccc3)c12,18300 nM,26%,–
Cc1c(C)n([C@H](C)c2ccccc2)c2nc(-c3ccncc3)nc(N)c12,46 nM,–,Ki (Adenosine receptor A2a [2]): 1300 nM; Ki [6]: 8.8 nM
Cc1c(C)n([C@H](C)c2ccccc2)c2nc(-c3ccco3)nc(N)c12,16 nM,–,Ki (Adenosine receptor A2a [2]): 490 nM
C[C@H](c1ccccc1)n1c2ccccc2c2c(N)nc(-c3ccncc3)nc21,21 nM,–,solubility [3]: 3 µM; Ki (Adenosine receptor A2a [10]): 1850 nM; Ratio [4]: 142
C[C@H](c1ccccc1)n1c2c(c3c(N)nc(-c4cc[n+]([O-])cc4)nc31)CCCC2,1850 nM,–,inhibition [11]: 50%
C[C@@H](c1ccccc1)n1c2ccccc2c2c(N)nc(-c3ccccn3)nc21,540 nM,–,solubility [3]: 5 µM; inhibition [13]: 6%; Ratio [4]: 9
Cc1c(C)n([C@H](C)c2ccccc2)c2nc(-c3ccccc3)nc(N)c12,–,–,Ki (Adenosine receptor A2a [10]): 3710 nM
Cc1nc2nc(-c3ccccc3)[nH]c(N[C@H](C)c3ccccc3)c-2c1C,–,–,inhibition [8]: 23%
C[C@@H](c1ccccc1)n1c2c(c3c(N)nc(-c4ccccn4)nc31)CCCC2,12500 nM,–,inhibition [11]: 38%
C[C@@H](c1ccccc1)n1c2c(c3c(N)nc(-c4ccncc4)nc31)CCCC2,–,–,inhibition [14]: 8%; inhibition [11]: 2%
